Activity calls are given as the source filed them. The rule behind the calls is not given here.
How the values were obtained:
Cytochrome P450 2C19 = Cytochrome P450 2C19 (Homo sapiens, UniProt P33261); assay: Inhibition of CYP2C19 in human liver microsomes using S-mephenytoin as substrate; format: ADME, Microsome
[1] = biological target: Gamma-secretase (Homo sapiens) (UniProt Q96BI3+Q9NZ42+Q8WW43+P49768+Q92542+P49810); assay: Inhibition of gamma-secretase in human SK-N-BE(2) cells expressing wild type APP 695 assessed as reduction in total amyloid beta level up to 10 uM after overnight incubation by sandwich immunoassay; format: cell-based
Procedure, shortened: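 SK-N-BE(2) cells with wild-type APP695 were plated at 10⁴ cells/well in supplemented Ultraculture with test compound at several concentrations. They were incubated overnight at 37 °C, 5% CO₂. Supernatant Aβtotal was measured by AlphaLisa sandwich immunoassay (JRF/AβN/25 capture, biotinylated 4G8). Data are % of the maximum Aβtotal seen without compound.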

Brain = assay: Drug uptake in CD1 mouse brain at 30 mg/kg, po at 48 hrs by LC-MS/MS analysis; format: ADME, organism-based; parameters: dose 30 mg/kg, route oral; settings: in vivo, BLD = below limit of detection
Procedure, shortened: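 Overnight-fasted male CD1 mice received one oral dose (10 or 30 mg/kg) in 20% Captisol. After sacrifice, the left brain hemisphere was stored at −18 °C. Compound level was quantified by a qualified LC-MS/MS method, alongside EDTA plasma spun at 1900g, 4 °C. n = 4 per time point.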

Mus musculus = assay: Antialzheimer activity in CD1 mouse assessed as amyloid beta 42 level in brain at 30 mg/kg, po at 4 hrs by ELISA relative to control; format: functional
Procedure, shortened: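 Male CD1 SPF mice, fasted overnight, got a single oral dose of 10 or 30 mg/kg. At each time point the right brain hemisphere was homogenized in 0.4% DEA/50 mM NaCl with protease inhibitors and spun at 221300g for 50 min. The supernatant was neutralized with Tris-HCl pH 6.8. Aβ38 or Aβ42 was read by sandwich ELISA with a fluorogenic peroxidase substrate (ex 320/em 420 nm). Results are mean % change versus T = 0 h, n = 4.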

Rattus norvegicus [2] = assay: Antialzheimer activity in Sprague-Dawley rat assessed as amyloid beta 38 level in brain at 10 mg/kg, po at 4 hrs by ELISA relative to control; format: functional
Procedure, shortened: (§1)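 Male Sprague-Dawley rats (180-220 g), fasted overnight, were given 10 mg/kg by gastric intubation as a 5 mg/mL suspension in 0.5% methocellulose. At 2, 4, 7 and 25 h, 50 μL CSF was taken from the cisterna magna under isoflurane, then brain was collected. Aβ37/38/40/42 were measured by MesoScale Discovery sandwich immunoassays. Results are mean % change versus T = 0 h, n = 5.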

Gamma-secretase = assay: Modulation of gamma-secretase in human SK-N-BE(2) cells expressing wild type APP 695 assessed as reduction in amyloid beta 42 level after overnight incubation by sandwich immunoassay; format: cell-based
Procedure, shortened: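 SK-N-BE(2) cells carrying wild-type APP695, plated at 10⁴ cells/well in Ultraculture with glutamine, NEAA, penicillin/streptomycin plus test compound at a range of concentrations. Incubated overnight at 37 °C, 5% CO₂. Supernatant Aβ42 measured by AlphaLisa sandwich immunoassay (JRF/cAβ42/26 capture, biotinylated JRF/AβN/25). IC50 derived from % of maximal Aβ42 without compound. Mean of at least three determinations.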

[3] = Plasma concentration in beagle dog at 20 mg/kg, po at 4 hrs; format: ADME, organism-based, Canis lupus familiaris; parameters: dose 20 mg/kg, route oral
Rattus norvegicus [4] = assay: Antialzheimer activity in Sprague-Dawley rat assessed as amyloid beta 40 level in CSF at 10 mg/kg, po at 7 hrs by ELISA relative to control; format: functional; procedure, shortened: as §1
MDR1 = assay: Apparent permeability from basal to apical side of pig LLCPK1 cells expressing MDR1; format: ADME, cell-based, Sus scrofa; settings: LLC-PK1
Canis familiaris = assay: Antialzheimer activity in beagle dog assessed as amyloid beta 38 level in cerebrospinal fluid at 20 mg/kg, po at 24 hrs by ELISA relative to control
[5] = Oral bioavailability in CD1 Swiss mouse at 10 mg/kg; format: ADME, organism-based; settings: in vivo
[6] = Fraction unbound in mouse plasma; format: ADME, cell-free
Cytochrome P450 2C9 = Cytochrome P450 2C9 (Homo sapiens, UniProt P11712); assay: Inhibition of CYP2C9 in human liver microsomes using tolbutamide as substrate; format: ADME, Microsome
[7] = Fraction unbound in dog plasma; format: ADME, cell-free, Canis lupus familiaris
Rattus norvegicus [8] = assay: Antialzheimer activity in Sprague-Dawley rat assessed as amyloid beta 42 level in brain at 10 mg/kg, po at 25 hrs by ELISA relative to control; format: functional; procedure, shortened: as §1
[9] = Drug metabolism in mouse liver microsomes at 1 uM after 15 mins by ion-trap mass spectrophotometry; format: ADME, Microsome; settings: read-out: Drug metabolism
[10] = Plasma concentration in Sprague-Dawley rat at 10 mg/kg, po at 2 hrs by LC-MS/MS analysis; format: ADME, organism-based; parameters: dose 10 mg/kg, route oral
Procedure, shortened: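 Overnight-fasted male Sprague-Dawley rats (180–220 g) were given 10 mg/kg by gastric intubation of a 5 mg/mL suspension in 0.5% methocellulose. Blood was collected after decapitation at 2, 4, 7 and 25 h under isoflurane anaesthesia. Plasma compound was measured as in the mouse assay, n = 5.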

Rattus norvegicus [11] = assay: Antialzheimer activity in Sprague-Dawley rat assessed as amyloid beta 38 level in CSF at 10 mg/kg, po at 2 hrs by ELISA relative to control; format: functional; procedure, shortened: as §1
[12] = biological target: T1, Neuromedin-K receptor (Homo sapiens) (UniProt P29371); assay: Inhibition of NK3 receptor at 10 uM
T1 sequence (whole entry): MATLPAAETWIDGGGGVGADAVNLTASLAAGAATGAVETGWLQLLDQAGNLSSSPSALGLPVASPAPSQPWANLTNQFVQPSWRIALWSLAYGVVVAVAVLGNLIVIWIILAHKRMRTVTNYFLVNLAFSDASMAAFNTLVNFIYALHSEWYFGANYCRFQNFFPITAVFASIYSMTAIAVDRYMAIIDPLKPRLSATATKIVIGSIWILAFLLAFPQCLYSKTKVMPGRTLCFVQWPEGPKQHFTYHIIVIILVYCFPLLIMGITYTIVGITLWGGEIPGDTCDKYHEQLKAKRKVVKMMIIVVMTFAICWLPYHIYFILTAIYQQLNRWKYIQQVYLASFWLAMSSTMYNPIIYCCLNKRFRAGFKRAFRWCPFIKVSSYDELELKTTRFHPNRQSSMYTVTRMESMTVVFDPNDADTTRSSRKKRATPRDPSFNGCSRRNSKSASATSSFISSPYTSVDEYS

[13] = Drug uptake in Sprague-Dawley rat brain at 10 mg/kg, po at 2 hrs by LC-MS/MS analysis; format: ADME, organism-based; parameters: dose 10 mg/kg, route oral; settings: read-out: Drug uptake
Procedure, shortened: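 Overnight-fasted male Sprague–Dawley rats (180–220 g) were dosed 10 mg/kg by gastric intubation of a 5 mg/mL suspension in 0.5% methocellulose. Rats were anesthetized with isoflurane, CSF was taken from the cisterna magna, then they were decapitated. Brain compound levels were measured as in the mouse assay. n = 5.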

hERG (KCNH2) = hERG (KCNH2) (Homo sapiens, UniProt Q12809); assay: Inhibition of human ERG at 3 uM by patch clamp assay
Procedure, shortened: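 Potassium membrane current was recorded with an automated patch-clamp system at 3 μM, with a vehicle control.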

Sequence of hERG (KCNH2) (Q12809 whole entry): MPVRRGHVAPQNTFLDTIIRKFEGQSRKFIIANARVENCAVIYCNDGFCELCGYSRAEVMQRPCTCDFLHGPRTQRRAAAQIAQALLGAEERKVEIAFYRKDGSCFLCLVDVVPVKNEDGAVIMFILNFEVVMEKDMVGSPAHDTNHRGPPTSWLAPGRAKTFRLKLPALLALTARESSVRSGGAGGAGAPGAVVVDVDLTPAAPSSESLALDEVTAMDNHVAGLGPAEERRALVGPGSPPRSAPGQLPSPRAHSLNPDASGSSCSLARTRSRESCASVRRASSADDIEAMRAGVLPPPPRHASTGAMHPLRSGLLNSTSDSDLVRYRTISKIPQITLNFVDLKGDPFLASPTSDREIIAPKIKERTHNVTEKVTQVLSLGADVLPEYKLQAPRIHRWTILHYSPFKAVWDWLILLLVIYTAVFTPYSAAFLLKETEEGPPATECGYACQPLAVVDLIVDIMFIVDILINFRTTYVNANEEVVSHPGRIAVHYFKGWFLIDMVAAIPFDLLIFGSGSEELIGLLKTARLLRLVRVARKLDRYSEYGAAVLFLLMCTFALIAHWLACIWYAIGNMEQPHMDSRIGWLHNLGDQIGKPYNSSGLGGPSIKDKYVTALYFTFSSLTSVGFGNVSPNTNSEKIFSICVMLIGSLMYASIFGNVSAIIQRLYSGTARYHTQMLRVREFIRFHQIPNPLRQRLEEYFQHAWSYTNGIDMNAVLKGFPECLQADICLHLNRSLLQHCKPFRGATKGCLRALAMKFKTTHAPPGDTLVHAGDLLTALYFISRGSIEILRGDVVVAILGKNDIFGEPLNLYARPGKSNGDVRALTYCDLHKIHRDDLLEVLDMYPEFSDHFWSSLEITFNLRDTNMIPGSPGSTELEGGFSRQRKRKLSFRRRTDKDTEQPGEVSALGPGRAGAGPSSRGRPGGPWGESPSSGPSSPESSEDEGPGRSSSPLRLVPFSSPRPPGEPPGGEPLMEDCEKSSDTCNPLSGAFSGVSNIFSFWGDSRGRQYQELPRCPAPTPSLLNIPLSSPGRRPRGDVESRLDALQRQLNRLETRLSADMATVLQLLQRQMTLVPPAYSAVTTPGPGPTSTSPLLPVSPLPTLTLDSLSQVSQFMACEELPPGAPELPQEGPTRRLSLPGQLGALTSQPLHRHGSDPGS
Sequence of Cytochrome P450 2C9 (P11712 whole entry): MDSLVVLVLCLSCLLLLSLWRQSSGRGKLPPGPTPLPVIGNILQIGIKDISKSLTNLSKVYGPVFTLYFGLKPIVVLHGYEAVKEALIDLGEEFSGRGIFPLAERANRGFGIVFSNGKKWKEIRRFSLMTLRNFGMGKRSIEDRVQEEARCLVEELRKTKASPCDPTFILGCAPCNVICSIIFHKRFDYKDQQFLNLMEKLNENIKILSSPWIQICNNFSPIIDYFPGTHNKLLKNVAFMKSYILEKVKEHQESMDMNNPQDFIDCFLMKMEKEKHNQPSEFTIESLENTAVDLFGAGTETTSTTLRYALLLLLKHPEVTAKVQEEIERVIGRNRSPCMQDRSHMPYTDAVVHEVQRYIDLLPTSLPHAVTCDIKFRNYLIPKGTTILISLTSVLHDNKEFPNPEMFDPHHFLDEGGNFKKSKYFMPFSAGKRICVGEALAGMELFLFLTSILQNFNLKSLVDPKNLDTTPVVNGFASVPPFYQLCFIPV
Sequence of Cytochrome P450 2C19 (P33261 whole entry): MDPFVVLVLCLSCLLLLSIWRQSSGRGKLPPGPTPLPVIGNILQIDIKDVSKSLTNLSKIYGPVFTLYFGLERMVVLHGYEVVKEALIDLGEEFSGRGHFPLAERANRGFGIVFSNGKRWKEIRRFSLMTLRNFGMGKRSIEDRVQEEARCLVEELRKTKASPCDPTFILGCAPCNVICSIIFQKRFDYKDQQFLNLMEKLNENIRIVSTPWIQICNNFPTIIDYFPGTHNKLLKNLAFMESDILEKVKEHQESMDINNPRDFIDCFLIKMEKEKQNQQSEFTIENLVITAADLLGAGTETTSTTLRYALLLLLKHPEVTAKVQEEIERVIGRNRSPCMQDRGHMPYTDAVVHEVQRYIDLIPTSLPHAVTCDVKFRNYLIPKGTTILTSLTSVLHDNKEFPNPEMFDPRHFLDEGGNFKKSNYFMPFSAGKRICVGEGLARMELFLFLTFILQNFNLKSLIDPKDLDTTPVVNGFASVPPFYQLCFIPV

For `COc1nc(Nc2cccc3c2nc(-c2ccc(F)cc2)n3C)ccc1-n1cnc(C)c1`, the IC50 (Cytochrome P450 2C19) was 3.5 µM, the inhibition [1] was “inactive” and the Drug uptake (Brain) was “BLD”. The Activity (Mus musculus) was 35%, the Activity (Rattus norvegicus [2]) was 114% and the IC50 (Gamma-secretase) was 0.016 µM. It also gave a concentration at 4 h [3] of 4.1 µM, an Activity (Rattus norvegicus [4]) of 56% and a Papp B→A (MDR1) of 4 ×10⁻⁶ cm/s. The Activity (Canis familiaris) was 114%, the bioavailability [5] was 100% and the fraction unbound [6] was 0.0004. For the same compound, the IC50 (Cytochrome P450 2C9) was 21.9 µM, the fraction unbound [7] was 0.0003 and the Activity (Rattus norvegicus [8]) was 92%. It also gave a metabolised at 0.25 h, 1 µM [9] of 0%, a concentration at 2 h [10] of 4.6 µM and an Activity (Rattus norvegicus [11]) of 162%. It also gave an inhibition [12] of 71%, a concentration at 2 h [13] of 2.5 µM and an inhibition at 3 µM (hERG (KCNH2)) of 30%.

Reference: ChEMBL document CHEMBL2176900, “Design and synthesis of a novel series of bicyclic heterocycles as potent γ-secretase modulators” (J Med Chem, 2012)
